We go through one compound from ChEMBL document CHEMBL1148948, “Biotransformation of nobiletin by Aspergillus niger and the antimutagenic activity of a metabolite, 4'-hydroxy-5,6,7,8,3'-pentamethoxyflavone” (2004).

Activity calls are given as the source filed them. No cut-off for these calls is given here.

Assay [1] relates to Salmonella typhimurium. Kind of assay: Antimutagenic activity in Salmonella Typhimurium TA1535 carrying pSK1002 containing umuC'-lacZ fused gene assessed as suppression of 0.1 j/M2 UV light-induced SOS response to alteration in DNA synthesis at 0.3 mM measured by beta-galactosidase activity by Umu test. It is filed as functional, Salmonella enterica subsp. enterica serovar Typhimurium. In a few lines: (§1)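 S. typhimurium TA1535/pSK1002 (umuC′-′lacZ fusion on the plasmid). The overnight culture was diluted 50-fold in fresh TGA medium and grown at 37 °C to A600 0.25-0.30. SOS induction was read as β-galactosidase activity in Miller units. The S9 mix used rat liver S9 (phenobarbital/5,6-benzoflavone-pretreated males) with G-6-P, NADH and NADPH cofactors.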

Assay [2] concerns Salmonella typhimurium. Kind of assay: Antimutagenic activity in Salmonella Typhimurium TA1535 carrying pSK1002 containing umuC'-lacZ fused gene assessed as suppression of Trp-P-1-induced SOS response to alteration in DNA synthesis at 0.05 mM measured by beta-galactosidase activity by Umu test. It is filed as functional, Salmonella enterica subsp. enterica serovar Typhimurium. In short, it runs like this:
as §1

Assay [3] deals with Salmonella typhimurium. In words: Antimutagenic activity in Salmonella Typhimurium TA1535 carrying pSK1002 containing umuC'-lacZ fused gene assessed as suppression of 0.1 j/M2 UV light-induced SOS response to alteration in DNA synthesis at 0.1 mM measured by beta-galactosidase activity by Umu test. The class given is functional, Salmonella enterica subsp. enterica serovar Typhimurium. In a few lines:
as §1

Assay [4] relates to Salmonella typhimurium. Kind of assay: Inhibition of activated Trp-P-1-induced SOS response to alteration in DNA synthesis in Salmonella Typhimurium TA1535 carrying pSK1002 containing umuC'-lacZ fused gene. The class given is functional, Salmonella enterica subsp. enterica serovar Typhimurium. The settings on record: Salmonella enterica, read-out: ID50 (the source's name). In short, it runs like this: as §1

For assay [5], the system named is Salmonella typhimurium. In words: Antimutagenic activity in Salmonella Typhimurium TA1535 carrying pSK1002 containing umuC'-lacZ fused gene assessed as suppression of activated Trp-P-1-induced SOS response to alteration in DNA synthesis at 0.6 mM measured by beta-galactosidase activity by Umu test. The class given is functional, Salmonella enterica subsp. enterica serovar Typhimurium. In a few lines: as §1

In assay [6] the test system is Salmonella typhimurium. In words: Antimutagenic activity in Salmonella Typhimurium TA1535 carrying pSK1002 containing umuC'-lacZ fused gene assessed as suppression of activated MeIQ-induced SOS response to alteration in DNA synthesis at 0.3 mM measured by beta-galactosidase activity by Umu test. The class given is functional, Salmonella enterica subsp. enterica serovar Typhimurium. In a few lines: as §1

Assay [7] relates to Salmonella typhimurium. In words: Antimutagenic activity in Salmonella Typhimurium TA1535 carrying pSK1002 containing umuC'-lacZ fused gene assessed as suppression of furyfuramide-induced SOS response to alteration in DNA synthesis at 0.1 mM measured by beta-galactosidase activity by Umu test. The class given is functional, Salmonella enterica subsp. enterica serovar Typhimurium. In a few lines:
as §1

Assay [8] relates to Salmonella typhimurium. Kind of assay: Antimutagenic activity in Salmonella Typhimurium TA1535 carrying pSK1002 containing umuC'-lacZ fused gene assessed as suppression of MeIQ-induced SOS response to alteration in DNA synthesis measured by beta-galactosidase activity by Umu test. The class given is functional, organism-based. The settings on record: Salmonella enterica subsp. enterica serovar Typhimurium. In short, it runs like this: as §1

In assay [9] the test system is Salmonella typhimurium. Kind of assay: Antimutagenic activity in Salmonella Typhimurium TA1535 carrying pSK1002 containing umuC'-lacZ fused gene assessed as suppression of MeIQ-induced SOS response to alteration in DNA synthesis at 0.6 mM measured by beta-galactosidase activity by Umu test. It is filed as functional, Salmonella enterica subsp. enterica serovar Typhimurium. In a few lines:
as §1

For assay [10], the system named is Salmonella typhimurium. Kind of assay: Antimutagenic activity in Salmonella Typhimurium TA1535 carrying pSK1002 containing umuC'-lacZ fused gene assessed as suppression of activated MeIQ-induced SOS response to alteration in DNA synthesis at 0.6 mM measured by beta-galactosidase activity by Umu test. The class given is functional, Salmonella enterica subsp. enterica serovar Typhimurium. In a few lines:
as §1

Assay [11] concerns Salmonella typhimurium. Kind of assay: Inhibition of MeIQ-induced SOS response to alteration in DNA synthesis in Salmonella Typhimurium TA1535 carrying pSK1002 containing umuC'-lacZ fused gene at 0.6 mM. It is filed as functional, Salmonella enterica subsp. enterica serovar Typhimurium. Also noted: scale not given: the % may be the effect or the level left. In short, it runs like this: as §1

The test system of assay [12] is Salmonella typhimurium. Kind of assay: Antimutagenic activity in Salmonella Typhimurium TA1535 carrying pSK1002 containing umuC'-lacZ fused gene assessed as suppression of activated Trp-P-1-induced SOS response to alteration in DNA synthesis at 0.3 mM measured by beta-galactosidase activity by Umu test. It is filed as functional, Salmonella enterica subsp. enterica serovar Typhimurium. In short, it runs like this:
as §1

Assay [13] concerns Salmonella typhimurium. Kind of assay: Inhibition of activated Trp-P-1-induced SOS response to alteration in DNA synthesis in Salmonella Typhimurium TA1535 carrying pSK1002 containing umuC'-lacZ fused gene at 0.6 mM. The class given is functional, Salmonella enterica subsp. enterica serovar Typhimurium. Details: scale not given: the % may be the effect or the level left. In short, it runs like this:
as §1

The test system of assay [14] is Salmonella typhimurium. In words: Antimutagenic activity in Salmonella Typhimurium TA1535 carrying pSK1002 containing umuC'-lacZ fused gene assessed as suppression of furyfuramide-induced SOS response to alteration in DNA synthesis at 0.3 mM measured by beta-galactosidase activity by Umu test. It is filed as functional, Salmonella enterica subsp. enterica serovar Typhimurium. In short, it runs like this:
as §1

The test system of assay [15] is Salmonella typhimurium. Kind of assay: Antimutagenic activity in Salmonella Typhimurium TA1535 carrying pSK1002 containing umuC'-lacZ fused gene assessed as suppression of furyfuramide-induced SOS response to alteration in DNA synthesis measured by beta-galactosidase activity by Umu test. The class given is functional, organism-based. The settings on record: Salmonella enterica subsp. enterica serovar Typhimurium. In short, it runs like this:
as §1

In assay [16] the test system is Salmonella typhimurium. Kind of assay: Antimutagenic activity in Salmonella Typhimurium TA1535 carrying pSK1002 containing umuC'-lacZ fused gene assessed as suppression of MeIQ-induced SOS response to alteration in DNA synthesis at 0.05 mM measured by beta-galactosidase activity by Umu test. It is filed as functional, Salmonella enterica subsp. enterica serovar Typhimurium. In a few lines: as §1

Assay [17] relates to Salmonella typhimurium. Kind of assay: Antimutagenic activity in Salmonella Typhimurium TA1535 carrying pSK1002 containing umuC'-lacZ fused gene assessed as suppression of Trp-P-1-induced SOS response to alteration in DNA synthesis at 0.1 mM measured by beta-galactosidase activity by Umu test. It is filed as functional, Salmonella enterica subsp. enterica serovar Typhimurium. In a few lines:
as §1

The subject of assay [18] is Salmonella typhimurium. In words: Inhibition of Trp-P-1-induced SOS response to alteration in DNA synthesis in Salmonella Typhimurium TA1535 carrying pSK1002 containing umuC'-lacZ fused gene at 0.6 mM. The class given is functional, Salmonella enterica subsp. enterica serovar Typhimurium. Also noted: scale not given: the % may be the effect or the level left. In a few lines: as §1

As to `COc1cc(-c2cc(=O)c3c(OC)c(OC)c(OC)c(OC)c3o2)ccc1O`, the Activity in assay [1] came to 563.5 Miller_unit; in assay [2], 299.6 Miller_unit; in [3], 551.9 Miller_unit; in [5], 118.5 Miller_unit; in assay [6] it was 243.5 Miller_unit; in assay [7], 511.2 Miller_unit. For the same compound, the Activity in assay [9] turned out to be 163.9 Miller_unit; in assay [10] it was 224.2 Miller_unit; in assay [11] it was 80.9%; in assay [12] it was 182.4 Miller_unit; in assay [13], 76.4%; in assay [14], 489.9 Miller_unit. Moreover, the Activity in [16] amounted to 267.7 Miller_unit; in [17], 285.4 Miller_unit; in assay [18], 72.4%. Besides, the IC50 in [4] was 340 µM. The outcome in [8] and in assay [15] was Active.
